Published values pooled from the literature.
In brackets after ≈: the same amount, converted by molar mass.

O=c1[nH]c(NCc2ccc(Cl)c(Cl)c2)nc2ncn(CCCCCN3CCOCC3)c12
MIC (Lacticaseibacillus casei; microbial growth, agar dilution; 48 h): 16 µg/mL (≈ 34.4 µM)

N=C(NCCCCCCNC(=N)NC(=N)Nc1ccc(Cl)cc1)NC(=N)Nc1ccc(Cl)cc1
IC50 (Acanthamoeba castellanii; parasite growth, resazurin; 96 h): 5.97 µM

O=C1C(O)=C([C@H]2CC[C@H](c3ccc(Cl)cc3)CC2)C(=O)c2ccccc21
EC50 (Toxoplasma gondii; parasite growth; 72 h, intracellular): 0.0106 µM

OC[C@H]1O[C@@H](n2ccc3c(O)ncnc32)[C@H](O)[C@@H]1O
IC50 (Toxoplasma gondii; parasite growth; human Fibroblast; intracellular): 36.1 µM

COc1cc2[nH]c3cc(Oc4ccc(OC(F)(F)F)cc4)ccc3c(=O)c2cc1F
EC50 (Toxoplasma gondii; parasite growth; 72 h, intracellular): 0.00063 µM

Cc1nc2sccn2c1C(=O)N1CCN(CCn2cc(-c3ccc(C(C)(C)C)cc3)nn2)CC1
IC50 (Mycolicibacterium smegmatis; microbial growth; 72 h): > 128 µM

CC(C)(C)C1=CC(=NNC(=O)C2CCCCC2)C=C(C(C)(C)C)C1=O
IC50 (Toxoplasma gondii; parasite growth, fluorescence; 5 days, intracellular): > 100 µM

CCc1cc(Nc2cc(=O)n(CCCCO)c(=O)[nH]2)ccc1C
MIC (Lacticaseibacillus casei; microbial growth, agar dilution; 48 h): 32 µg/mL (≈ 101 µM)

N#Cc1cc(-c2nc3ccccc3s2)c(=O)n(NS(=O)(=O)c2ccccc2)c1N
IC50 (Human mastadenovirus B; plaque formation; HEp-2): 110 µg/mL

CCc1nc(N)nc(N)c1-c1ccc(Cl)cc1
IC50 (Toxoplasma gondii; parasite growth; human Fibroblast; intracellular): 16.1 µM

C[C@@H](c1ncncc1F)[C@](O)(Cn1cncn1)c1ccc(F)cc1F
IC50 (Acanthamoeba castellanii; parasite growth, resazurin; 7 days): 21.6 µM

Cc1ccc(C(=O)ON=C2C=C(C(C)(C)C)C(=O)C(C(C)(C)C)=C2)cc1
IC50 (Toxoplasma gondii; parasite growth, fluorescence; 5 days, intracellular): 13 µM
